Reference: ChEMBL document CHEMBL4196201, “Discovery of N-(4-{[5-Fluoro-7-(2-methoxyethoxy)quinazolin-4-yl]amino}phenyl)-2-[4-(propan-2-yl)-1 H-1,2,3-triazol-1-yl]acetamide (AZD3229), a Potent Pan-KIT Mutant Inhibitor for the Treatment of Gastrointestinal Stromal Tumors” (J Med Chem, 2018)
The source made the active and inactive calls. No cut-off for these calls is given here.

Legend:
[1] = Lipophilicity, log D of the compound at pH 7.4; format: physicochemical; details: buffer
[2] = Permeability from apical to basolateral side in human Caco2 cells at 10 uM at pH 6.5; format: ADME, cell-based; details: Caco-2, pH 6.5, read-out: permeability
How it was run: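 Caco2 permeability from A to B was measured at pH6.5 using a 10 μM compound solution, reported in units of 1E-6 cm/s.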

[3] = Intrinsic clearance in mouse hepatocytes assessed per million cells; format: ADME, cell-based, Hepatocyte; details: read-out: CLH
[4] = Intrinsic clearance in human hepatocytes assessed per million cells; format: ADME, cell-based, Hepatocyte; details: read-out: CLH
[5] = Half life in Han Wistar rat at […], po; format: ADME, organism-based; details: in vivo
[6] = test system: Mus musculus; test: Inhibition of Kit exon 11 deletion (557 to 558 residues) and D816H mutant (unknown origin) transfected in mouse BA/F3 cells allografted in CB17 SCID mouse assessed as reduction in ERK phosphorylation at 20 mg/kg, po administered as single dose measured after 8 hrs; format: functional, organism-based
How it was run: (§1)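 A single 20 mg/kg p.o. dose was given to mice carrying exon 11 del/D816H Ba/F3 allografts. Tumor pKIT, pERK and pAKT were measured over a timecourse, with free compound cover tracked in the same study.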

[7] = test system: Mus musculus; test: Inhibition of Kit exon 11 deletion (557 to 558 residues) and D816H mutant (unknown origin) transfected in mouse BA/F3 cells allografted in CB17 SCID mouse assessed as reduction in AKT phosphorylation at 20 mg/kg, po administered as single dose measured after 8 hrs; format: functional, organism-based; how it was run: as §1
[8] = test system: BaF3; test: Antitumor activity against mouse BA/F3 cells expressing Kit exon 11 deletion (557 to 558 residues) and V654 mutant (unknown origin) allografted in CB17 SCID mouse assessed as inhibition of tumor growth at 2 mg/kg, po bid measured on last day of dosing; format: functional; details: read-out: TGI
How it was run: (§2)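 Ba/F3 cells bearing the KIT exon 11 del/D816H or exon 11 del/V654A mutation were grown as allografts in mice. Compounds were given p.o. once (QD) or twice daily (BD), and vehicle was given BD p.o. Tumor growth inhibition and regression (%) were taken on the last day of dosing. p-values were calculated relative to vehicle.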

[9] = test system: BaF3; test: Antitumor activity against mouse BA/F3 cells expressing Kit exon 11 deletion (557 to 558 residues) and V654 mutant (unknown origin) allografted in CB17 SCID mouse assessed as inhibition of tumor growth at 20 mg/kg, po bid measured on last day of dosing; format: functional; details: read-out: TGI; how it was run: as §2
[10] = test system: BaF3; test: Antitumor activity against mouse BA/F3 cells expressing Kit exon 11 deletion (557 to 558 residues) and D816H mutant (unknown origin) allografted in CB17 SCID mouse assessed as tumor regression at 2 mg/kg, po bid measured on last day of dosing; format: functional; how it was run: as §2
[11] = test system: BaF3; test: Antitumor activity against mouse BA/F3 cells expressing Kit exon 11 deletion (557 to 558 residues) and D816H mutant (unknown origin) allografted in CB17 SCID mouse assessed as tumor regression at 20 mg/kg, po bid measured on last day of dosing; format: functional; how it was run: as §2
[12] = test system: BaF3; test: Antitumor activity against mouse BA/F3 cells expressing Kit exon 11 deletion (557 to 558 residues) and V654 mutant (unknown origin) allografted in CB17 SCID mouse assessed as tumor regression at 20 mg/kg, po bid measured on last day of dosing; format: functional; how it was run: as §2
[13] = target: Vascular endothelial growth factor receptor 2 (Homo sapiens) (UniProt P35968)
[14] = target: Mast/stem cell growth factor receptor Kit (Homo sapiens) (UniProt P10721)
[15] = target: Mast/stem cell growth factor receptor Kit (Homo sapiens) (UniProt P10721); remark: listed apart in the source
[16] = test system: Mast/stem cell growth factor receptor Kit (Homo sapiens), P10721 [UNDEFINED MUTATION]
[17] = test system: Mast/stem cell growth factor receptor Kit (Homo sapiens), P10721 [V560D]
[18] = test system: Mast/stem cell growth factor receptor Kit (Homo sapiens), P10721 [V560D,V654A]
[19] = test system: Mast/stem cell growth factor receptor Kit (Homo sapiens), P10721 [D816V]
Sequence of Mast/stem cell growth factor receptor Kit (Homo sapiens), P10721 [D816V] (P10721 whole entry D816V): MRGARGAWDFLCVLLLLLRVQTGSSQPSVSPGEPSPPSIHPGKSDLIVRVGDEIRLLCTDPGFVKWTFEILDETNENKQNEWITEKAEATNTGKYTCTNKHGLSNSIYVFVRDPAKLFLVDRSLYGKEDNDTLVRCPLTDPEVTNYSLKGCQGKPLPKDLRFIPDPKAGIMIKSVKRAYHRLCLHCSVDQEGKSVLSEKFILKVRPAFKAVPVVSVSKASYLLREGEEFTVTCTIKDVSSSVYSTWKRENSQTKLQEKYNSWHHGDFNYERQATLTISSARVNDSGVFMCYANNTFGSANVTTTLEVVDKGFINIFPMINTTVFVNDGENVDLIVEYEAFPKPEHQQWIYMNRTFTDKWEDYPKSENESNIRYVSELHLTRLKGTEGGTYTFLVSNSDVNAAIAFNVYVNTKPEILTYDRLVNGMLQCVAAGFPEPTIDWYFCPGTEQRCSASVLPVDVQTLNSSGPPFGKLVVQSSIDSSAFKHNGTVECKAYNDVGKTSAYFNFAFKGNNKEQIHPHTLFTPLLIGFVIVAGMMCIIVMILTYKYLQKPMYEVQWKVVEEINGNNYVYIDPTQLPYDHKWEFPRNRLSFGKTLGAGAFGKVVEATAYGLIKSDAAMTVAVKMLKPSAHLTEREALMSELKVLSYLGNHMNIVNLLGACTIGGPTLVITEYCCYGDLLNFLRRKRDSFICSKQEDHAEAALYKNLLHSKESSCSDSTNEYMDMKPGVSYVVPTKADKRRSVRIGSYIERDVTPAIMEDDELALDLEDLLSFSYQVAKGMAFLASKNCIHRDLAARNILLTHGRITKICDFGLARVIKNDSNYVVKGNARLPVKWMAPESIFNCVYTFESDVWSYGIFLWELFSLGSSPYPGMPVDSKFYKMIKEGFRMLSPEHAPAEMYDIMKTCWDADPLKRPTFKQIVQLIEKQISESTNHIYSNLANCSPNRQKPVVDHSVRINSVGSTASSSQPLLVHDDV

Sequence of Mast/stem cell growth factor receptor Kit (Homo sapiens) (P10721 whole entry): as the sequence (P10721 whole entry D816V) above, with V816D counted along it
Sequence of Mast/stem cell growth factor receptor Kit (Homo sapiens), P10721 [V560D,V654A] (P10721 whole entry V560D/V654A): as the sequence (P10721 whole entry D816V) above, with V560D, V654A, V816D counted along it
Sequence of Vascular endothelial growth factor receptor 2 (Homo sapiens) (P35968 whole entry): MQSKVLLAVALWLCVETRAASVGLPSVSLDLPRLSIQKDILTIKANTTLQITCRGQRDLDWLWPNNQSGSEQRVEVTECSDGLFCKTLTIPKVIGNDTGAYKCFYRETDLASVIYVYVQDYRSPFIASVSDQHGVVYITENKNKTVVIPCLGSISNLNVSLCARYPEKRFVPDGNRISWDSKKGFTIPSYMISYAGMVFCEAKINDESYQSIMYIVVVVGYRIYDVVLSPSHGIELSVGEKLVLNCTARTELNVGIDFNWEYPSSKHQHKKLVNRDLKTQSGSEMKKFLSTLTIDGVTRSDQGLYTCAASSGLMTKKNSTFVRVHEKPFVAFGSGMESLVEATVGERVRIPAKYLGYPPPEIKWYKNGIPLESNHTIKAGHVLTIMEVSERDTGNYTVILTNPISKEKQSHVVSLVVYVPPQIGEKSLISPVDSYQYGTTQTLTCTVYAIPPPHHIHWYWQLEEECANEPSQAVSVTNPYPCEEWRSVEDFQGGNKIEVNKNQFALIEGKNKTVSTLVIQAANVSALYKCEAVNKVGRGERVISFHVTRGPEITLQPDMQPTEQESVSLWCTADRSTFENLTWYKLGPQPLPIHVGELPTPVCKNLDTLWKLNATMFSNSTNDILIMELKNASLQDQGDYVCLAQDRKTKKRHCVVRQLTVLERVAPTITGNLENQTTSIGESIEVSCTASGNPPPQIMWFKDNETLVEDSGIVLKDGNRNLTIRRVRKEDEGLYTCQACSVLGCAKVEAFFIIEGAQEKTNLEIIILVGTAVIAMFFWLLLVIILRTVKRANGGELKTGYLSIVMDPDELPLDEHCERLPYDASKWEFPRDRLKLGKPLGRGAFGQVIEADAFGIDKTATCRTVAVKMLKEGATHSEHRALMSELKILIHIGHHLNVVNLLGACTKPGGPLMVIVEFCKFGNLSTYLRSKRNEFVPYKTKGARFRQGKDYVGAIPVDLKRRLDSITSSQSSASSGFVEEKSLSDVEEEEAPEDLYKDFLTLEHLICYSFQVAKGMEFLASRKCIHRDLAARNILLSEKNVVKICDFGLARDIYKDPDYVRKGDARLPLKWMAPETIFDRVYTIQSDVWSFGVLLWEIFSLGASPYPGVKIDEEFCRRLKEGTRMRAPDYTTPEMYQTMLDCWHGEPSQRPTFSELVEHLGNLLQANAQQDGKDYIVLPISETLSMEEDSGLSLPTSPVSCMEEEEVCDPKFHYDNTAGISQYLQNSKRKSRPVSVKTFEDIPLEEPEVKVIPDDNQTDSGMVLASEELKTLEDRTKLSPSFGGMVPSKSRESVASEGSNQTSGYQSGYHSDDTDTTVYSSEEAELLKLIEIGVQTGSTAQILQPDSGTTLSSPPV
Sequence of Mast/stem cell growth factor receptor Kit (Homo sapiens), P10721 [V560D] (P10721 whole entry V560D): as the sequence (P10721 whole entry D816V) above, with V560D, V816D counted along it
Sequence of Mast/stem cell growth factor receptor Kit (Homo sapiens), P10721 [UNDEFINED MUTATION] (P10721 whole entry, looked up, stated change not applied): as the sequence (P10721 whole entry D816V) above, with V816D counted along it

logD [1]: 3
Papp A→B at 10 µM [2]: 62.3 ×10⁻⁶ cm/s
hepatocyte CLint [3]: 5 µL/min/1e6 cells
hepatocyte CLint [4]: < 1 µL/min/1e6 cells
half-life [5]: 3 h
GI50 [13]: 1380 nM
GI50 [14]: 2 nM
GI50 [15]: 51 nM
GI50 [16]: 4 nM
GI50 [17]: 1 nM
GI50 [18]: 7 nM
GI50 [19]: 971 nM
SMILES: COCCOc1cc(F)c2c(Nc3ccc(NC(=O)Cn4cc(C(C)C)nn4)cc3)ncnc2c1
inhibition [6]: Active
inhibition [7]: Active
inhibition in vivo at 2 mg/kg [8]: > 100%
inhibition in vivo at 20 mg/kg [9]: > 100%
Activity [10]: 0%
Activity [11]: 75%
Activity [12]: 85%
